Active and inactive are the calls of the source. The calls are words filed in the database; no cut-off is given here.
How the values were obtained:
MIA PaCa-2 = test: Antiproliferative activity against human MIAPaCa2 cells at 4 uM after 48 hrs by MTT assay; type: functional; details: MIA PaCa-2, 48 h
In short: (§1)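 Epithelial cancer lines came from ATCC and were seeded the day before in complete medium: PC-3, SkOV3 and A549 at 3,000/well; MiaPaCa-2 and BxPC-3 at 4,000; T-47D and MDA-MB-468 at 5,000. Medium was switched to 0.5% FBS just before exposure to 4 μM. Read-out was MTT (4 h, 37 °C), SDS/HCl solubilisation, A595 minus cell-free blank. Growth inhibition was taken versus DMSO (≤0.1% v/v) controls, ≥2 experiments in triplicate.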

PC-3 = test: Antiproliferative activity against human PC3 cells at 4 uM after 48 hrs by MTT assay; type: functional; details: PC-3, 48 h; in short: as §1
T47D = test: Antiproliferative activity against human T47D cells at 4 uM after 48 hrs by MTT assay; type: functional; in short: as §1
[1] = target: T1, Retinoic acid receptor alpha (Homo sapiens) (UniProt P10276); test: Transactivation of Gal4-LBD fused human RARalpha (156 to 454) transfected in african green monkey CV1 cells assessed as luciferase activity at 2 uM after 6 hrs by Dual-light chemiluminescent assay; type: cell-based; details: CV-1
T1 sequence (whole entry): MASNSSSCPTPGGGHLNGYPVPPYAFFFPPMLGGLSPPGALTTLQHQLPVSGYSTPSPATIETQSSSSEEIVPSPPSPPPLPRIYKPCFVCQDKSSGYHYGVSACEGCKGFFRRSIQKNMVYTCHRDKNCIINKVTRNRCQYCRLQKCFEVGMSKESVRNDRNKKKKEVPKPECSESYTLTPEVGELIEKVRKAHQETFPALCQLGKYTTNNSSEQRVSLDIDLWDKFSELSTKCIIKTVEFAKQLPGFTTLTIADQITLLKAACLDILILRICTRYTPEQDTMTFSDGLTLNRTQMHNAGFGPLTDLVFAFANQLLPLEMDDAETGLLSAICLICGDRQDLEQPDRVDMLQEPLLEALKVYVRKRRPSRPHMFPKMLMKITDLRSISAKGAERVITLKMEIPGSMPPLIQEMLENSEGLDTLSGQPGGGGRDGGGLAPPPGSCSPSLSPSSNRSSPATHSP

Jurkat [2] = test: Induction of apoptosis in human Jurkat T cells assessed as induction of DEVDase activity at 1 uM after 4 hrs by fluorescence assay; type: functional, cell-based
In short: (§2)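 Jurkat cells (40,000/well, 10^6 cells/mL, RPMI with 0.5% FBS) were treated for 4 h; controls got 0.1% DMSO. Lysis was in CE buffer (PIPES pH 7, NP-40, cytochalasin B, protease inhibitors) for 30 min at 4 °C. Lysates were mixed with 2x caspase buffer (HEPES pH 7.4, CHAPS, sucrose) holding 100 μM Ac-DEVD-AFC and incubated at 37 °C for 30 min. AFC was read every 2 min, ex 390/em 510 nm.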

A549 = test: Antiproliferative activity against human A549 cells at 4 uM after 72 hrs by MTT assay; type: functional; details: A549, 72 h; in short: as §1
Jurkat [3] = test: Antiproliferative activity against human Jurkat T cells after 48 hrs by MTT assay
[4] = target: T2, Retinoic acid receptor beta (Homo sapiens) (UniProt P10826); test: Transactivation of Gal4-LBD fused human RARbeta (169 to 448) transfected in african green monkey CV1 cells assessed as luciferase activity at 2 uM after 6 hrs by Dual-light chemiluminescent assay; type: cell-based; details: CV-1
T2 sequence (whole entry): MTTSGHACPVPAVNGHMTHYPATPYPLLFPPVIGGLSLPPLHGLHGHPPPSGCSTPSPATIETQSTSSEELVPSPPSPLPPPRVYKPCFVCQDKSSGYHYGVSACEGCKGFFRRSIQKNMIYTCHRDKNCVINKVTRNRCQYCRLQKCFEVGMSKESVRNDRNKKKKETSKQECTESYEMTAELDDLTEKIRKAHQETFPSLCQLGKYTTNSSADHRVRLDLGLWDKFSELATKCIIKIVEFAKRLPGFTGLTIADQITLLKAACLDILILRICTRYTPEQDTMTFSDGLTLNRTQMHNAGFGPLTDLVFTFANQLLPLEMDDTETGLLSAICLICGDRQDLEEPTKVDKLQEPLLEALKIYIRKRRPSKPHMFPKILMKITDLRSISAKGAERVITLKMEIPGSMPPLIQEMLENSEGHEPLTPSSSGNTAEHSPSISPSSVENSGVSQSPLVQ
In short: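 Transfected CV-1 cells carried Gal4-LBD constructs: hRARα 156–462, hRARβ 169–448, hRARγ 178–454 or mRXRα 218–467. Transfection used 10 ng Gal4-LBD, 100 ng UAS-luciferase and 25 ng β-gal vector. After 16 h the medium was changed to 5% charcoal-treated FBS. Cells were stimulated with 2 μM analog for 6 h (RARα, RARβ, RXRα) or 20 h (RARγ). Reference agonists were 1 μM atRA (RARα) and 1 μM 9cRA (RXRα). Luciferase and β-galactosidase were read by chemiluminescence.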

BXPC-3 = test: Antiproliferative activity against human BxPC3 cells at 4 uM after 48 hrs by MTT assay; type: functional; details: BXPC-3, 48 h; in short: as §1
SK-OV-3 = test: Antiproliferative activity against human SKOV3 cells at 4 uM after 48 hrs by MTT assay; type: functional; details: SK-OV-3, 48 h; in short: as §1
MDA-MB-468 = test: Antiproliferative activity against human MDA-MB-468 cells at 4 uM after 48 hrs by MTT assay; type: functional; details: MDA-MB-468, 48 h; in short: as §1
Jurkat [5] = test: Induction of apoptosis in human Jurkat T cells assessed as induction of DEVDase activity at 4 uM after 4 hrs by fluorescence assay; type: functional, cell-based; in short: as §2
[6] = target: T1, Retinoic acid receptor alpha (Homo sapiens); test: Inhibition of transactivation activity of Gal4-LBD fused human RARalpha (156 to 454) transfected in atRA-stimulated african green monkey CV1 cells at 0.2 uM after 6 hrs by Dual-light chemiluminescent assay; type: cell-based
In short: (§3)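 Gal4 DBD (1–147) was fused to hRARα (156–462) or hRARβ (169–448) LBD. CV-1 cells (20,000/well) were co-transfected with 10 ng Gal4-LBD, 100 ng UAS-luciferase and 25 ng β-gal vector. After 16 h the medium was replaced with medium containing 5% charcoal-treated FBS. Cells got atRA plus test compound at 10-, 40- or 200-fold excess (0.2, 0.8, 4 μM) for 6 h. Luciferase and β-galactosidase were read by chemiluminescence.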

[7] = target: T3, Retinoic acid receptor RXR-alpha (Mus musculus, UniProt P28700); test: Transactivation of Gal4-LBD fused mouse RXRalpha (218 to 467) transfected in african green monkey CV1 cells assessed as luciferase activity at after 6 hrs by Dual-light chemiluminescent assay; type: cell-based, CV-1
T3 sequence (P28700 whole entry): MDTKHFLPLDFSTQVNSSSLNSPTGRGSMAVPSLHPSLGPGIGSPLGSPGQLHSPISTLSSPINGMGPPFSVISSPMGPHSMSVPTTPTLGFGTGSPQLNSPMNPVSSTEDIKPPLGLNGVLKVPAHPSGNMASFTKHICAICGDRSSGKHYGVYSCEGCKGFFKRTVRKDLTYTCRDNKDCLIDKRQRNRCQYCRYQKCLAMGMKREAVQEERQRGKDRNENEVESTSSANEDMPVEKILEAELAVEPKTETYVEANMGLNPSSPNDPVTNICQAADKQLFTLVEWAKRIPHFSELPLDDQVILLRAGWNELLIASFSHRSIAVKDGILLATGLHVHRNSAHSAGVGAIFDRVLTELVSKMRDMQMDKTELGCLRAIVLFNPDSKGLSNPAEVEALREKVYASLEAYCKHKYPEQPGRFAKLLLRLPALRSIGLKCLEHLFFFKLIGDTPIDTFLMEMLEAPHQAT

[8] = target: T1, Retinoic acid receptor alpha (Homo sapiens); test: Inhibition of transactivation activity of Gal4-LBD fused human RARalpha (156 to 454) transfected in atRA-stimulated african green monkey CV1 cells at 4 uM after 6 hrs by Dual-light chemiluminescent assay; type: cell-based; details: CV-1; in short: as §3
[9] = target: T2, Retinoic acid receptor beta (Homo sapiens); test: Inhibition of transactivation activity of Gal4-LBD fused human RARbeta (169 to 448) transfected in atRA-stimulated african green monkey CV1 cells at 4 uM after 6 hrs by Dual-light chemiluminescent assay; type: cell-based; details: CV-1; in short: as §3
[10] = target: T4, Retinoic acid receptor gamma (Homo sapiens) (UniProt P13631); test: Inhibition of transactivation activity of Gal4-LBD fused human RARgamma (178 to 454) transfected in atRA-stimulated african green monkey CV1 cells at 4 uM after 20 hrs by Dual-light chemiluminescent assay; details: CV-1
T4 sequence (whole entry): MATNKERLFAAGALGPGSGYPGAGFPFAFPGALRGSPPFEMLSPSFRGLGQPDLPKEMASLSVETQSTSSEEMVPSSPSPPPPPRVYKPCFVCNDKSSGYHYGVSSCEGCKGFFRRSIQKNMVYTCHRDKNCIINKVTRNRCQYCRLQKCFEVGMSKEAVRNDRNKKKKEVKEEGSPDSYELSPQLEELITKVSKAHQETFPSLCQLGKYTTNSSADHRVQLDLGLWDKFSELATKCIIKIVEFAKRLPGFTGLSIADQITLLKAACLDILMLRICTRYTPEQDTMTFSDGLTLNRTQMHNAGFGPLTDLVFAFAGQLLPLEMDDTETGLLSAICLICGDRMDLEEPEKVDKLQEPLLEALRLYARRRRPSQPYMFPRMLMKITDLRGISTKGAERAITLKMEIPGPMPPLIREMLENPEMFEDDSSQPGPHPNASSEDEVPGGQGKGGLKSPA

Jurkat [11] = test: Antiproliferative activity against human Jurkat T cells at 62.5 nM after 48 hrs by MTT assay; type: functional, cell-based
In short: (§4)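 Jurkat T cells were resuspended at 10^5 cells/mL in RPMI with 0.5% FBS (10,000/well) and seeded immediately before dosing at 62.5 nM–2 μM for two days. Viability was read by MTT (4 h, 37 °C), formazan dissolved in 10% SDS/10 mM HCl, A595 with cell-free background subtracted. Values are relative to DMSO controls (≤0.1% v/v); at least two experiments in triplicate.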

Jurkat [12] = test: Antiproliferative activity against human Jurkat T cells at 2 uM after 48 hrs by MTT assay; type: functional, cell-based; in short: as §4

SMILES	inhibition at 4 µM (MIA PaCa-2)	inhibition at 4 µM (PC-3)	inhibition at 4 µM (T47D)	Activity [1]	Activity (Jurkat [2])	inhibition at 4 µM (A549)	IC50 (Jurkat [3])	Activity [4]	inhibition at 4 µM (BXPC-3)	inhibition at 4 µM (SK-OV-3)	inhibition at 4 µM (MDA-MB-468)	Activity (Jurkat [5])	inhibition ([6]; CV-1, 0.2 uM)	EC50 [7]	inhibition [8]	Activity [9]	Activity [10]	Activity (Jurkat [11])	inhibition ([6]; CV-1, 4 uM, in the assay text read “at 4 uM” for “at 0.2 uM”)	Activity (Jurkat [12])
C/C(=C/c1ccc(C(=O)O)cc1)c1ccc(O)c(C23CC4CC(CC(C4)C2)C3)c1	76.1%	92.3%	62.7%	inactive	Active	79%	82 nM	inactive	95.7%	67%	76.7%	Active								
COCCOCOc1cc(C)c(-c2ccc(/C=C/C(=O)O)cc2Cl)cc1C12CC3CC(CC(C3)C1)C2	63.3%	72%	29.1%	inactive		51.1%	1870 nM	inactive	45.8%	80.1%	42%		inactive	600 nM	27%	inactive	inactive			
Cc1cc(O)c(C23CC4CC(CC(C4)C2)C3)cc1-c1ccc(/C=C/C(=O)O)cc1Cl	26.3%	68.7%	24.2%	inactive		23.7%	1410 nM	inactive	36%	65.1%	24.9%		inactive	576 nM		inactive	inactive	inactive		
COCCOCOc1ccc(C(=O)/C=C/c2ccc(C(=O)O)cc2)cc1C12CC3CC(CC(C3)C1)C2	74.9%	92.1%	50.6%	inactive	Active	42.1%	287 nM	inactive	96.6%	61.5%	72.4%	Active				Active	Active		90%	
Cc1cc(O)c(C23CC4CC(CC(C4)C2)C3)cc1-c1ccc2cc(C(=O)O)ccc2c1Cl	91.5%	97.7%	55.8%	inactive	Active	88.1%	435 nM	inactive	94.7%	87%	59.2%		inactive		27%	inactive	inactive			
Cc1cc(O)c(C23CC4CC(CC(C4)C2)C3)cc1-c1ccc(CC(=O)O)cc1Cl	26.8%	66.7%	29.1%	inactive		15.9%		inactive	49.2%	30.3%	11.1%		inactive			inactive	inactive	inactive		Active
